Reference: ChEMBL document CHEMBL2396529, “Synthesis and anticancer mechanism investigation of dual Hsp27 and tubulin inhibitors” (J Med Chem, 2013)
One block for each molecule: values may come before it. Active and inactive are the calls of the source. The rule behind the calls is not given here.

Legend:
SK-BR-3 [1] = experiment: Antiproliferative activity against human SKBR3 cells after 48 hrs by MTT assay; format: functional, cell-based; settings: SK-BR-3, 48 h
Procedure, shortened: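 MTT assay on SKBR-3 cells (RPMI 1640, 10% heat-inactivated FBS, 37 °C, 5% CO2), seeded 24 h before dosing, then exposed 48 h to a concentration series in DMSO (final ≤0.1%) with vehicle-matched controls. Afterwards 0.5 mg/mL MTT for 2 h, formazan dissolved in DMSO, A570 read, six replicates. IC50 from nonlinear regression.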

[2] = target: Heat shock protein beta-1 (Homo sapiens) (UniProt P04792); experiment: Inhibition of HSP27 (unknown origin) assessed as increase in DTT-induced insulin B chain aggregation at 10 uM incubated for 5 mins prior to DTT-treatment measured after 30 mins by spectrophotometric analysis relative to control
SK-BR-3 [3] = experiment: Cell cycle arrest in human SKBR3 cells assessed as accumulation at subG1 phase at […] after 24 hrs by propidium iodide staining-based FACS flow cytometric analysis (reference value: 3.23%); format: functional
SK-BR-3 [4] = experiment: Cell cycle arrest in human SKBR3 cells assessed as accumulation at subG1 phase at 1 nM after 24 hrs by propidium iodide staining-based FACS flow cytometric analysis (reference value: 3.23%); format: functional
SK-BR-3 [5] = experiment: Cell cycle arrest in human SKBR3 cells assessed as accumulation at subG1 phase at 5 nM after 24 hrs by propidium iodide staining-based FACS flow cytometric analysis (reference value: 3.23%); format: functional
Bos taurus [6] = species on record: Bos taurus; experiment: Inhibition of bovine brain tubulin polymerization at 100 nM after 15 mins by spectrophotometric analysis relative to control in presence of GTP
SK-BR-3 [7] = experiment: Effect on HER2 protein level human SKBR3 cells at 5 to 15 nM after 24 hrs by Western blotting analysis; format: functional, cell-based
SK-BR-3 [8] = experiment: Cell cycle arrest in human SKBR3 cells assessed as accumulation at G2/M phase at […] after 24 hrs by propidium iodide staining-based FACS flow cytometric analysis (reference value: 10.77%); format: functional
SK-BR-3 [9] = experiment: Effect on EIF4E protein level human SKBR3 cells at 5 to 15 nM after 24 hrs by Western blotting analysis; format: functional, cell-based
SK-BR-3 [10] = experiment: Cell cycle arrest in human SKBR3 cells assessed as accumulation at G1 phase at 5 nM after 24 hrs by propidium iodide staining-based FACS flow cytometric analysis (reference value: 69.63%); format: functional
Bos taurus [11] = species on record: Bos taurus; experiment: Inhibition of bovine brain tubulin polymerization after 20 mins by spectrophotometric analysis in presence of GTP
SK-BR-3 [12] = experiment: Cell cycle arrest in human SKBR3 cells assessed as accumulation at S phase at 1 nM after 24 hrs by propidium iodide staining-based FACS flow cytometric analysis (reference value: 16.34%); format: functional
SK-BR-3 [13] = experiment: Cell cycle arrest in human SKBR3 cells assessed as accumulation at G1 phase at 1 nM after 24 hrs by propidium iodide staining-based FACS flow cytometric analysis (reference value: 69.63%); format: functional
SK-BR-3 [14] = experiment: Induction of HSP27 phosphorylation in human SKBR3 cells at 5 to 15 nM after 24 hrs by Western blotting analysis; format: functional, cell-based
Procedure, shortened: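 SKBR-3 cells exposed to 5, 10 and 15 nM for 24 h against DMSO, then lysed, sonicated and spun at 12000g for 10 min. 30 μg protein run on 10% SDS-PAGE and transferred to PVDF. Blocked with 5% milk in PBST, probed with specific primary antibodies and an HRP secondary. pHsp27 bands quantified and normalised to β-actin.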

Bos taurus [15] = species on record: Bos taurus; experiment: Inhibition of bovine brain tubulin polymerization at 10 nM after 15 mins by spectrophotometric analysis relative to control in presence of GTP
Bos taurus [16] = species on record: Bos taurus; experiment: Inhibition of bovine brain tubulin polymerization at 1 uM after 15 mins by spectrophotometric analysis relative to control in presence of GTP
SK-BR-3 [17] = experiment: Induction of apoptosis in human SKBR3 cells assessed as increase in cleaved caspase-3 protein level at 5 to 15 nM after 24 hrs by Western blotting analysis; format: functional, cell-based
Procedure, shortened: (§1)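 SKBR-3 cells treated 24 h with 5, 10 and 15 nM against DMSO. Lysates (60 μg protein) resolved on 10% SDS-PAGE, transferred to PVDF, blocked in 5% milk/PBST and immunoblotted for cleaved caspase 3 and cleaved PARP with an HRP secondary.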

SK-BR-3 [18] = experiment: Cell cycle arrest in human SKBR3 cells assessed as accumulation at S phase at 5 nM after 24 hrs by propidium iodide staining-based FACS flow cytometric analysis (reference value: 16.34%); format: functional
SK-BR-3 [19] = experiment: Induction of apoptosis in human SKBR3 cells assessed as increase in cleaved PARP protein level at 5 to 15 nM after 24 hrs by Western blotting analysis; format: functional, cell-based; procedure, shortened: as §1
SK-BR-3 [20] = experiment: Cell cycle arrest in human SKBR3 cells assessed as accumulation at G2/M phase at 5 nM after 24 hrs by propidium iodide staining-based FACS flow cytometric analysis (reference value: 10.77%); format: functional
SK-BR-3 [21] = experiment: Effect on HSP70 protein level human SKBR3 cells at 5 to 15 nM after 24 hrs by Western blotting analysis; format: functional, cell-based
SK-BR-3 [22] = experiment: Effect on STAT3 protein level human SKBR3 cells at 5 to 15 nM after 24 hrs by Western blotting analysis; format: functional, cell-based
SK-BR-3 [23] = experiment: Cell cycle arrest in human SKBR3 cells assessed as accumulation at G1 phase at […] after 24 hrs by propidium iodide staining-based FACS flow cytometric analysis (reference value: 69.63%); format: functional
SK-BR-3 [24] = experiment: Cell cycle arrest in human SKBR3 cells assessed as accumulation at S phase at […] after 24 hrs by propidium iodide staining-based FACS flow cytometric analysis (reference value: 16.34%); format: functional
SK-BR-3 [25] = experiment: Cell cycle arrest in human SKBR3 cells assessed as accumulation at G2/M phase at 1 nM after 24 hrs by propidium iodide staining-based FACS flow cytometric analysis (reference value: 10.77%); format: functional

Chain of Heat shock protein beta-1 (Homo sapiens) (P04792 whole entry): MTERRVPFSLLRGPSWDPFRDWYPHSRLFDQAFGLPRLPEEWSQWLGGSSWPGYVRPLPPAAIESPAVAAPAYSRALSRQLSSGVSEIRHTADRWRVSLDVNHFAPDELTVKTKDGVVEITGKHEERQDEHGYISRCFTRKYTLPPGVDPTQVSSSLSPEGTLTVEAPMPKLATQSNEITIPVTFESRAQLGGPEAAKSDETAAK

IC50 (SK-BR-3 [1]): 18400 nM
SMILES: Cc1ccc(C(F)(F)F)cc1COc1cc(NC(=O)c2ccc3ccccc3c2)ccc1N(C)S(C)(=O)=O

IC50 (SK-BR-3 [1]): 41400 nM
SMILES: Cc1ccc(C)c(COc2cc(NC(=O)c3ccc4ccccc4c3)ccc2N(C)S(=O)(=O)C(F)(F)F)c1

IC50 (SK-BR-3 [1]): 20000 nM
SMILES: CCCCCCOc1cc(NC(=O)c2ccc(OC)cc2)ccc1N(C)S(C)(=O)=O

IC50 (SK-BR-3 [1]): 510 nM
SMILES: COc1ccc(OC)c(COc2cc(NC(=O)c3ccc(I)cc3)ccc2N(C)S(=O)(=O)C(F)(F)F)c1

IC50 (SK-BR-3 [1]): 2850 nM
SMILES: CN(c1ccc(NC(=O)c2ccc3c(c2)OCO3)cc1OCc1cc(Cl)ccc1Cl)S(C)(=O)=O

IC50 (SK-BR-3 [1]): 200 nM
SMILES: COc1ccc(OC)c(COc2cc(NC(=O)c3ccc4ccccc4c3)ccc2N(C)S(=O)(=O)C(F)(F)F)c1

inhibition [2]: 28%
SMILES: Cc1ccc(C)c(COc2cc(NC(=O)c3ccc(I)cc3)ccc2N(C)S(C)(=O)=O)c1

IC50 (SK-BR-3 [1]): 14700 nM
SMILES: Cc1ccc(C(F)(F)F)cc1COc1cc(NC(=O)c2ccc3c(c2)OCO3)ccc1N(C)S(C)(=O)=O

IC50 (SK-BR-3 [1]): 9.58 nM
SMILES: COc1ccc(OC)c(COc2cc(NC(=O)c3ccc(Br)cc3)ccc2NS(C)(=O)=O)c1

IC50 (SK-BR-3 [1]): 5320 nM
SMILES: COc1ccc(C(=O)Nc2ccc(N(C)S(=O)(=O)C(F)(F)F)c(OCc3cc(C)ccc3C)c2)cc1

IC50 (SK-BR-3 [1]): 16.6 nM
SMILES: COc1ccc(OC)c(COc2cc(NC(=O)c3ccc4ccccc4c3)ccc2N(C)S(C)(=O)=O)c1

IC50 (SK-BR-3 [1]): 39300 nM
SMILES: COc1ccc(C(=O)Nc2ccc(N(C)S(=O)(=O)C(F)(F)F)c(OCc3cc(C)ccc3C)c2)cc1OC

IC50 (SK-BR-3 [1]): 3.51 nM
SMILES: COc1ccc(OC)c(COc2cc(NC(=O)c3ccc(Br)cc3)ccc2N(C)S(C)(=O)=O)c1

inhibition (Bos taurus [6]): 19%
inhibition (Bos taurus [11]): Dose-dependent effect
inhibition (Bos taurus [15]): 5%
inhibition (Bos taurus [16]): 66%
IC50 (SK-BR-3 [1]): 2.56 nM
inhibition [2]: 9%
SMILES: COc1ccc(C(=O)Nc2ccc(N(C)S(C)(=O)=O)c(OCc3cc(OC)ccc3OC)c2)cc1
Activity (SK-BR-3 [3]): 27.43%
Activity (SK-BR-3 [4]): 17.1%
Activity (SK-BR-3 [5]): 33.54%
Activity (SK-BR-3 [7]): inactive
Activity (SK-BR-3 [8]): 28.57%
Activity (SK-BR-3 [9]): inactive
Activity (SK-BR-3 [10]): 32.02%
Activity (SK-BR-3 [12]): 8.71%
Activity (SK-BR-3 [13]): 61.21%
Activity (SK-BR-3 [14]): Active
Activity (SK-BR-3 [17]): Active
Activity (SK-BR-3 [18]): 8.83%
Activity (SK-BR-3 [19]): Active
Activity (SK-BR-3 [20]): 25.47%
Activity (SK-BR-3 [21]): inactive
Activity (SK-BR-3 [22]): inactive
Activity (SK-BR-3 [23]): 34.91%
Activity (SK-BR-3 [24]): 8.92%
Activity (SK-BR-3 [25]): 12.78%

IC50 (SK-BR-3 [1]): 2210 nM
SMILES: CN(c1ccc(NC(=O)c2ccc3ccccc3c2)cc1OCc1cc(Cl)ccc1Cl)S(C)(=O)=O

IC50 (SK-BR-3 [1]): 110 nM
SMILES: COc1ccc(C(=O)Nc2ccc(N(C)S(=O)(=O)C(F)(F)F)c(OCc3cc(OC)ccc3OC)c2)cc1

IC50 (SK-BR-3 [1]): 2290 nM
SMILES: CN(c1ccc(NC(=O)c2ccc(Br)cc2)cc1OCc1cc(Cl)ccc1Cl)S(C)(=O)=O

IC50 (SK-BR-3 [1]): 13500 nM
SMILES: Cc1ccc(C)c(COc2cc(NC(=O)c3ccc(I)cc3)ccc2N(C)S(=O)(=O)C(F)(F)F)c1

IC50 (SK-BR-3 [1]): 64300 nM
SMILES: CCCCCCOc1cc(NC(=O)c2ccc3ccccc3c2)ccc1N(C)S(C)(=O)=O

IC50 (SK-BR-3 [1]): 660 nM
SMILES: CN(c1ccc(NC(=O)c2ccc(I)cc2)cc1OCc1cc(Cl)ccc1Cl)S(C)(=O)=O

IC50 (SK-BR-3 [1]): 13.3 nM
SMILES: COc1ccc(OC)c(COc2cc(NC(=O)c3ccc4ccccc4c3)ccc2NS(C)(=O)=O)c1

IC50 (SK-BR-3 [1]): 470 nM
SMILES: COc1ccc(OC)c(COc2cc(NC(=O)c3ccc(Br)cc3)ccc2N(C)S(=O)(=O)C(F)(F)F)c1

IC50 (SK-BR-3 [1]): 550 nM
SMILES: COc1ccc(OC)c(COc2cc(NC(=O)c3ccc(OC)c(OC)c3)ccc2N(C)S(=O)(=O)C(F)(F)F)c1
